Test results as given in PubChem BioAssay AID504323 (Broad Institute, 2011).
“And” between values parts separate entries of the source, which are not always exact repeats. Identical values can stand only once. The source made the active and inactive calls.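 The calls were made as follows: active = compounds lowering the viability signal whose fitted AC50 is no more than ten times their top tested dose; inconclusive = flat fit with a 30 to 70% drop, or poor fit; inactive = the rest.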

test system: not listed separately; experiment: U2OS reporter cell viability with added zinc – zinc-supplemented medium, dry powder, cytotoxicity control for HIF pathway activator project, dose response (AID 504323); conditions: U2OS HRE-luciferase cells, viability toxicity, luminescence; at 38 µM (top of the series)
How it was run: (§1)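 Assay system: U2OS 3×HRE-luciferase reporter cells. Amount: 6,000 cells per well. Buffer or medium: 50 µM zinc sulfate final. Dosing: Eight-point compound series with threefold dilution steps. Schedule: 24 h attachment, then 24 h compound exposure at 37 °C. Technique: CellTiter-Glo luminescence for cell viability.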

| SMILES | activity change, negative = toxicity |
| --- | --- |
| c1ccc(-c2nnc(-c3ccccn3)nc2N2CCC(C3CCCCC3)C2)cc1 (centres undefined) | 25.2% (inactive) |
| O=C(NCCCn1ccnc1)c1cc(-c2ccccc2)on1 | -5.48% (inactive) |
| c1ccc(-c2nnc(-c3ccccn3)nc2NCc2ccccn2)cc1 | -3.76% (inactive) |
| O=C(NCCCCO)c1cc(-c2ccccc2)on1 | 6.82% (inactive) |
| CC(Nc1nc(-c2ccccn2)nnc1-c1ccccc1)c1ccccc1 (centres undefined) | -0.542% (inactive) |
| O=C(Nc1ncc2ccccc2n1)c1cc(-c2ccccc2)on1 | -15.3% (inactive) |
| Cc1cccc(CNc2nc(-c3ccccn3)nnc2-c2ccccc2)c1 | -2.48% (inactive) |
| c1ccc(-c2nnc(-c3ccccn3)nc2NCC2CC2)cc1 | 20.9% (inactive) |
| O=C(NCc1ccccc1)c1cc(-c2ccccc2)on1 | 4.7% (inactive) |
| c1ccc(-c2nnc(-c3ccccn3)nc2N2CCN(c3ccncc3)CC2)cc1 | 16.2% (inactive) |
| c1ccc(CCNc2nc(-c3ccccn3)nnc2-c2ccccc2)cc1 | -7.93% (inactive) |
| CCCCNC(=O)c1cc(-c2ccccc2)on1 | 15.6% (inactive) |
| CC1CN(Cc2ccc(O)c3ncccc23)CC(C)O1 (centres undefined) | -3.44% (inactive) |
| O=C(NCCN1CCCCC1)c1cc(-c2ccccc2)on1 | 14.1% (inactive) |
| O=C(c1cc(-c2ccccc2)on1)N1CCC(N2CCOCC2)CC1 | 2.52% (inactive) |
| CC(C)(C)CCNc1nc(-c2ccccn2)nnc1-c1ccccc1 | -16.3% (inactive) |
| c1ccc(-c2nnc(-c3ccccn3)nc2NCc2cccnc2)cc1 | 30.2% (inactive) |
| COc1ccc(CNc2nc(-c3ccccn3)nnc2-c2ccccc2)cc1 | 1.65% (inactive) |
| COc1cccc(CNc2nc(-c3ccccn3)nnc2-c2ccccc2)c1 | -8.43% (inactive) |
| c1ccc(-c2cnc(Nc3nc(-c4ccccn4)nnc3-c3ccccc3)s2)cc1 | 10.3% (inactive) |
| O=C(c1cc(-c2ccccc2)on1)N1CCN(c2ccncc2)CC1 | -1.95% (inactive) |
| CN(C)c1nc(-c2ccccn2)nnc1-c1ccccc1 | 33.4% (inactive) |
| O=C(c1cc(-c2ccccc2)on1)N1CCC(CO)CC1 | 9.31% (inactive) |
| O=C(c1cc(-c2ccccc2)on1)N1CCC(N2CCCC2)CC1 | 4.1% (inactive) |
| c1ccc(-c2nnc(-c3ccccn3)nc2NCCCN2CCOCC2)cc1 | 23.8% (inactive) |

| SMILES | activity change, negative = toxicity |
| --- | --- |
| O=C(NCC1CCCCC1)c1cc(-c2ccccc2)on1 | -11% (inactive) |
| CC(C)(C)CCNC(=O)c1cc(-c2ccccc2)on1 | -8.3% (inactive) |
| Clc1cccc(CNc2nc(-c3ccccn3)nnc2-c2ccccc2)c1 | -1.81% (inactive) |
| c1ccc(-c2nnc(-c3ccccn3)nc2N2CCC(c3ccccc3)C2)cc1 (centres undefined) | -12.2% (inactive) |
| c1ccc(-c2cccc(CNc3nc(-c4ccccn4)nnc3-c3ccccc3)c2)cc1 | 21.1% (inactive) |
| O=C(NCCN1CCOCC1)c1cc(-c2ccccc2)on1 | 10.8% (inactive) |
| Cc1ccccc1CNc1nc(-c2ccccn2)nnc1-c1ccccc1 | -8.68% (inactive) |
| OCC1CCN(Cc2ccc(O)c3ncccc23)CC1 | -18.1% (inactive) |
| c1ccc(-c2nnc(-c3ccccn3)nc2NCCN2CCOCC2)cc1 | 3.62% (inactive) |
| O=C(Nc1nc2ccccc2s1)c1cc(-c2ccccc2)on1 | 18.7% (inactive) |
| O=C(NCCCN1CCOCC1)c1cc(-c2ccccc2)on1 | 15.2% (inactive) |
| CN(C)CCNC(=O)c1cc(-c2ccccc2)on1 | 7.75% (inactive) |
| CN1CCN(C(=O)c2cc(-c3ccccc3)on2)CC1 | 2.31% (inactive) |
| O=C(c1cc(-c2ccccc2)on1)N1CCc2cccnc21 | -4.78% (inactive) |
| COc1ccccc1N1CCN(Cc2ccc(O)c3ncccc23)CC1 | -14.5% (inactive) |
| Cc1ccc(CNC(=O)c2cc(-c3ccccc3)on2)cc1 | -12.8% (inactive) |
| OCC1CCN(c2nc(-c3ccccn3)nnc2-c2ccccc2)CC1 | 10.9% (inactive) |
| Oc1ccc(CN2CCc3ccccc3C2)c2cccnc12 | -93.5% (inactive) and -0.278% (inactive) |
| O=C(NC1Cc2ccccc2C1)c1cc(-c2ccccc2)on1 | -8.56% (inactive) |
| Oc1ccc(CN2CCC(Cc3ccccc3)CC2)c2cccnc12 | -1.98% (inactive) |
| C=CCNc1nc(-c2ccccn2)nnc1-c1ccccc1 | 29% (inactive) |
| O=C(Nc1ncc(-c2ccccc2)o1)c1cc(-c2ccccc2)on1 | -2.78% (inactive) |
| O=C(Nc1nc(-c2ccccc2)cs1)c1cc(-c2ccccc2)on1 | 7.74% (inactive) |
| Cc1cccc(Nc2nc(-c3ccccn3)nnc2-c2ccccc2)n1 | -13.3% (inactive) |
| Cc1cccc(CNC(=O)c2cc(-c3ccccc3)on2)c1 | -2.43% (inactive) |

| SMILES | activity change, negative = toxicity |
| --- | --- |
| O=C(Nc1cnc2ccccc2c1)c1cc(-c2ccccc2)on1 | 5.21% (inactive) |
| c1ccc(-c2nnc(-c3ccccn3)nc2NCC2CCOCC2)cc1 | 14.9% (inactive) |
| O=C(Nc1ccc2ccccc2n1)c1cc(-c2ccccc2)on1 | 16.8% (inactive) |
| Cc1ccccc1CNC(=O)c1cc(-c2ccccc2)on1 | 6.54% (inactive) |
| Oc1ccc(CNC2CCc3ccccc32)c2cccnc12 (centres undefined) | -6.14% (inactive) |
| OCCCNc1nc(-c2ccccn2)nnc1-c1ccccc1 | 17.6% (inactive) |
| O=C(NCCCO)c1cc(-c2ccccc2)on1 | 3.54% (inactive) |
| Cc1ccc(NC(=O)c2cc(-c3ccccc3)on2)cn1 | -11.1% (inactive) |
| CN1CCN(c2nc(-c3ccccn3)nnc2-c2ccccc2)CC1 | -11.4% (inactive) |
| c1ccc(CNc2nc(-c3ccccn3)nnc2-c2ccccc2)cc1 | 11.5% (inactive) |
| O=C(Nc1nnc(-c2ccccc2)s1)c1cc(-c2ccccc2)on1 | 16.2% (inactive) |
| c1ccc(-c2nnc(-c3ccccn3)nc2NCCc2ccccn2)cc1 | 12.3% (inactive) |
| c1ccc(-c2nnc(-c3ccccn3)nc2N2CCC(N3CCOCC3)CC2)cc1 | 21.5% (inactive) |
| O=C(Nc1cn2ccccc2n1)c1cc(-c2ccccc2)on1 | 10.3% (inactive) |
| Cc1ccc(CNc2nc(-c3ccccn3)nnc2-c2ccccc2)cc1 | 4.61% (inactive) |
| c1ccc(-c2ccc(CNc3nc(-c4ccccn4)nnc3-c3ccccc3)cc2)cc1 | 7.11% (inactive) |
| C[C@H](Nc1nc(-c2ccccn2)nnc1-c1ccccc1)C1CCCCC1 | -13.5% (inactive) |
| Cc1ccc(Nc2nc(-c3ccccn3)nnc2-c2ccccc2)cn1 | 3.19% (inactive) |
| c1ccc(-c2csc(Nc3nc(-c4ccccn4)nnc3-c3ccccc3)n2)cc1 | -2.4% (inactive) |
| Cc1cccc(NC(=O)c2cc(-c3ccccc3)on2)n1 | 2.1% (inactive) |
| CC(C)(C)OC(=O)N1CCN(Cc2ccc(O)c3ncccc23)CC1 | 6.73% (inactive) |
| O=C(NCC1CC1)c1cc(-c2ccccc2)on1 | 22.5% (inactive) |
| Cn1c(-c2ccccc2)cnc1NC(=O)c1cc(-c2ccccc2)on1 | -1.6% (inactive) |
| Cn1c(NC(=O)c2cc(-c3ccccc3)on2)nc2ccccc21 | 16% (inactive) |

test system: U2OS HRE-luciferase cells, viability toxicity, luminescence; experiment: as above; conditions: not given
How it was run: as §1

| SMILES | AC50 |
| --- | --- |
| c1ccc(-c2nnc(-c3ccccn3)nc2Nc2cnc3ccccc3n2)cc1 | 10.1 µM |
| Cn1c(-c2ccccc2)cnc1Nc1nc(-c2ccccn2)nnc1-c1ccccc1 | > 38 µM (inactive) |
| O=C(NC1CCc2ccccc2C1)c1cc(-c2ccccc2)on1 (centres undefined) | > 38 µM (inactive) |
| c1ccc(-c2nnc(Nc3nc(-c4ccccn4)nnc3-c3ccccc3)s2)cc1 | > 38 µM (inactive) |
| c1ccc(-c2nnc(-c3ccccn3)nc2Nc2nc3ccccc3s2)cc1 | 8.1 µM |
